The record followed here is paper PMC2606940 (The Journal of General Physiology, 2009).

Each structure is given as a SMILES string. Where a chain is given by its changes, count along the chain named. Read-outs that look alike come from different tables or passages of the source.

In assay [1] the target is T1, wild-type CLC-0 (E166, C212S background) (Torpedo marmorata, UniProt P21564, C212S).
T1 sequence (P21564 1-805 C212S): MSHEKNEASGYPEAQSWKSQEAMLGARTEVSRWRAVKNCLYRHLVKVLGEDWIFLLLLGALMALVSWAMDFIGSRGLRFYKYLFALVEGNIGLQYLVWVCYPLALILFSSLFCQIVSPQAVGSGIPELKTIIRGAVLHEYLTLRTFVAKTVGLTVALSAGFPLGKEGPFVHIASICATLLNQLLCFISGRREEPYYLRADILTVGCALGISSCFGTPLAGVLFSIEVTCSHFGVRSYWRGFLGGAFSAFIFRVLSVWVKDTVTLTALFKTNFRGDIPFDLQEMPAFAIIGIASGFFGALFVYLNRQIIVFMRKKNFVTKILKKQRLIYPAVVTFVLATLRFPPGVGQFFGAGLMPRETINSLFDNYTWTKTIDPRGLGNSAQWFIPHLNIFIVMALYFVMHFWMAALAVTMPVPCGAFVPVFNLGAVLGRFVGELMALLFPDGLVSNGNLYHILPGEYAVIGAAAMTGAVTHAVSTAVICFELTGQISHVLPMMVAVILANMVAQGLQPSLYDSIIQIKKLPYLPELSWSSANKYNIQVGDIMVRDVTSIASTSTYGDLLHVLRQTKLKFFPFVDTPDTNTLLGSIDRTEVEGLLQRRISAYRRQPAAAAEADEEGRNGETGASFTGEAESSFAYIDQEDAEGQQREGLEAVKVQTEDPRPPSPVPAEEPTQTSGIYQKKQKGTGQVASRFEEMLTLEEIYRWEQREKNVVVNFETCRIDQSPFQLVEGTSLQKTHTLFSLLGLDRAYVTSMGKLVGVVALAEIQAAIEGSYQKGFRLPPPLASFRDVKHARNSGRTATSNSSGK
The assay is classed as cell-based. As to conditions: for IC50: read-out: Apparent affinity (K1/2). An outline of the steps:
(§1)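 CLC-0 mutants in the C212S background were transfected into HEK293 cells with lipofectamine and recorded 1–3 d later as excised inside-out patches. Both sides held 130 mM NaCl, 5 mM MgCl2, 10 mM HEPES and 1 mM EGTA, pH 7.4. CPA was perfused continuously onto the cytoplasmic face. Steady-state current over the last 10 ms was normalized to bracketing blocker-free controls and fitted to a Langmuir function for K1/2. Values are mean ± SEM of ~4–6 patches.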

For another assay, the target named is T2, CLC-0 E166V mutant (Torpedo marmorata, UniProt P21564, C212S/E166V).
T2 sequence (P21564 1-805 E166V/C212S): T1 sequence (P21564 1-805 C212S) with E166V
It counts as cell-based. Particulars: read-out: Apparent affinity (K1/2). The procedure, abridged:
as §1

For the molecule `O=C(O)COc1ccc(Cl)cc1` [CPA, p-chlorophenoxy acetate], the IC50 in assay [1] (−40 mV) came to 9370 ± 330 µM; in assay [1] (−60 mV), 5220 ± 230 µM; in assay [1] (−80 mV), 2870 ± 200 µM; in assay [1] (−100 mV) it was 1960 ± 210 µM; in assay [1] (−120 mV) it was 1570 ± 190 µM; in assay [1] (−140 mV) it was 1170 ± 190 µM. For the same molecule, the IC50 in assay [1] (−160 mV) is 1340 ± 250 µM; at CLC-0 E166V mutant (−40 mV) it was 676 ± 78 µM; at CLC-0 E166V mutant (−60 mV) it was 373 ± 37 µM; at CLC-0 E166V mutant (−80 mV), 198 ± 15 µM; on CLC-0 E166V mutant (−100 mV), 113 ± 10 µM; at CLC-0 E166V mutant (−120 mV), 65 ± 7 µM. Moreover, the IC50 on CLC-0 E166V mutant (−140 mV) was 40 ± 4 µM; on CLC-0 E166V mutant (−160 mV) it was 26 ± 3 µM.
For the molecule `CCCCCCCC(=O)O` [octanoate], the IC50 was determined as 2610 ± 300 µM in assay [1] (−40 mV); 1290 ± 130 µM in assay [1] (−60 mV); 670 ± 50 µM in assay [1] (−80 mV); 390 ± 10 µM in assay [1] (−100 mV); 300 ± 20 µM in assay [1] (−120 mV); 260 ± 30 µM in assay [1] (−140 mV). Further, the IC50 in assay [1] (−160 mV) amounted to 190 ± 40 µM; at CLC-0 E166V mutant (−40 mV), 231 ± 14 µM; on CLC-0 E166V mutant (−60 mV) it was 126 ± 6.5 µM; on CLC-0 E166V mutant (−80 mV), 67.2 ± 3.7 µM; on CLC-0 E166V mutant (−100 mV), 35.3 ± 2.8 µM; on CLC-0 E166V mutant (−120 mV), 18.4 ± 1.5 µM. Further, the figures for the IC50 at CLC-0 E166V mutant (−140 mV) and at CLC-0 E166V mutant (−160 mV) were 10.2 ± 0.8 µM and 6 ± 0.4 µM, respectively. Further, the “effect on fast gate Po-V curve” value in assay [1] (various concentrations, initial tail current) was “shifts the fast gate Po-V curve toward more depolarized voltages”.
